Reference: the EternaBench riboswitch data

Test system: MS2 coat protein
Assay: apparent Kd, MS2 coat protein; higher = weaker binding; RNA-MaP array; FMN 200 µM where present
Procedure, shortened: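 Stalled E. coli RNA polymerase transcribed each design on Illumina sequencing-chip clusters. The clusters were titrated with SNAP-549-labelled MS2 coat protein, starting at 0.7 or 1.5 nM and doubling up to 3 µM, first without ligand and then with constant ligand, in 100 mM Tris-HCl pH 7.5, 80 mM KCl, 4 mM MgCl2, BSA, DTT, yeast tRNA and Tween-20. Green signal was normalised to red-channel RNA signal and to the control-cluster median Fmax. The apparent Kd is the median of filtered binding-curve fits made for each cluster.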

[1] = designed as: ON switch for flavin mononucleotide, no ligand
[2] = ligand present: flavin mononucleotide, designed as: ON switch for flavin mononucleotide
[3] = designed as: OFF switch for flavin mononucleotide, no ligand
[4] = ligand present: flavin mononucleotide, designed as: OFF switch for flavin mononucleotide

UUUUCGAACCGAGGAUAUCCUUAUAAGAAACAUGAGGAUCACCCAUGUAAAGGGAAUUAUUUGAAGGAGAAGGCGGAUUUUGUU
apparent Kd [1]: 50.1 nM
apparent Kd [2]: 32 nM

AUUCCUAAUGUUAGGAUAUGCGACGGGUGACCGUUGCAGAAGGAACAUGAGGAUCACCCAUGUUUAAUAAAAUC
apparent Kd [3]: 17.3 nM
apparent Kd [4]: 111 nM

CUUUUGUGAGGAUAUCAGUAGUAAAUAAAUUAAAUUACUACUGAGAAGGCACAUGAGGAUCACCCAUGUUCCUC
apparent Kd [3]: 38.3 nM
apparent Kd [4]: 249 nM

UUGUAGGAGACAGGAUAUGUACGGAAGGUUCACGUACAUGAGGAUCACCCAUGUCCAGACUUCAGACAGAAGGGUCACCAGGUG
apparent Kd [1]: 113 nM
apparent Kd [2]: 17.2 nM

UUUCCACAUGAGGAUCACCCAUGUGAGGAUAUGGAGCGCGACCGCGCGGUCGCGUACACCAGAAGGCGCAUGAU
apparent Kd [3]: 31.9 nM
apparent Kd [4]: 91 nM

GUUCUUCCUGUGAGGAUAUCCAUGUGUCGGUUUAUGGAGAAGGUACAUGAGGAUCACCCAUGUCACCCGCGUUA
apparent Kd [3]: 14 nM
apparent Kd [4]: 18.8 nM

UGUCGGAGCAGAGGAUAUUACAUGAGGAUCACCCAUGUAUGAACCAAUAGCUGGAAACAGCAAUGUAAGAAGGCUGCUCUGACA
apparent Kd [3]: 11.5 nM
apparent Kd [4]: 150 nM

GUAGUGCUCAUAGGAUAUCGGGAACAACGUAGACAGGUUGUACAUGAGGAUCACCCAUGUAAAGUCGAGAAGGGUGAUCACGCC
apparent Kd [1]: 519 nM
apparent Kd [2]: 194 nM

CGCACUAUACAUGAGGAUCACCCAUGUUAUUAUGAGAUAGUCAGAAGGCAUUGUUUGUGAAAUUAUGAGGAUAUGAAUAGUGCG
apparent Kd [1]: 146 nM
apparent Kd [2]: 79.3 nM

GGAUGACAAAGUCAUCCUAAACGAACAUGAGGAUCACCCAUGUAGGAUAUGCAACUCAAAGAGUUGCAGAAGGACAUGUGCCUU
apparent Kd [3]: 37.2 nM
apparent Kd [4]: 230 nM

GUAUGGAGUACAGGAUAUGUUAGUUUUAAGUGUAUUGGUUAUUACUUAAUUACAGAAGGGUAUUACAUGAGGAUCACCCAUGUA
apparent Kd [1]: 13.6 nM
apparent Kd [2]: 10.6 nM

AAAAAAAAAAGUCAGGAUAUACAAAUUUUUACAUGAGGAUCACCCAUGUUAAAGAAAAAAAAAAAGUAGAAGGGACAAAAAAAAAA
apparent Kd [1]: 25.1 nM
apparent Kd [2]: 14.9 nM

UCAUACAUGACAUGACAUGAGGAUCACCCAUGUCCAUGUUACAAGGAUAUGUACAUGAAACAUGUACAGAAGGUGUAUUGGACU
apparent Kd [3]: 15.4 nM
apparent Kd [4]: 29.4 nM

AAAUAGUUAGGAUAUACAUGAGGAUCACCCAUGUAGGGUUCAGUCAUGCAGAAAAUGCGUAGAAGGAACUAUCC
apparent Kd [3]: 18.4 nM
apparent Kd [4]: 16.7 nM

UUGGACGUCGUAGGAUAUGUAGGAUAUUCCUACAUGAGGAUCACCCAUGUUGACAUGGAAGAAGGACAGAAGGACGCUGUCCAU
apparent Kd [1]: 576 nM
apparent Kd [2]: 8.85 nM

AAUUUGGAGGGAGGAUAUACAUGAGGAUCACCCAUGUAGCCUAACACGGCUCUCAAUUUCCAAGUGUAGAAGGCCCAACGUGUU
apparent Kd [3]: 13.6 nM
apparent Kd [4]: 48.8 nM

AACCUAUUACAGAAGGCCAGCUACAUGAGGAUCACCCAUGUCGAGUCAUGGAGGAUAUGUAGUAAUCUGCACGCGUGCGGGCAC
apparent Kd [1]: 49.8 nM
apparent Kd [2]: 6.65 nM

GCGUACAUAUCAGGAUAUCAUAUAAUUGUUUAACUCAGUGUAUACAUGAGGAUCACCCAUGUUCUUGAGAAGGGAUAUGUACGC
apparent Kd [3]: 9.08 nM
apparent Kd [4]: 9.76 nM

ACAUGCAUAGCGAUAUGAUCGAGAGAUCAUGUCGCUUAAAAUAGAAGGACAUGAGGAUCACCCAUGUAGGAUAUGGGAGCAUGA
apparent Kd [1]: 25.8 nM
apparent Kd [2]: 11.7 nM

GCAUAUAUAUAAGGAUAUGCAUCACUGAGAAAUUUAGUGAGGAAGAUCACAUGAGGAUCACCCAUGUAGAAGGUAUAUAUGUGC
apparent Kd [3]: 8.18 nM
apparent Kd [4]: 46 nM

AGAGUGACAGGAUAUUGGAUUCCUAACAUGAGGAUCACCCAUGUAGUACGGUACUACUGUCAAGAAGGGUCACUCU
apparent Kd [3]: 75.8 nM
apparent Kd [4]: 68.8 nM

UCGAAAAUGCAAGGAUAUCAAUUAUAGCAAAAUAAGACAUGAGGAUCACCCAUGUAAAUAUGGAGUGAGAAGGUGCAAUAAUUU
apparent Kd [1]: 413 nM
apparent Kd [2]: 123 nM

GGGCCGGUGGAGAAGGAGCGUGCGAAACGCAUGCUAGGAUAUCCACAUGAGGAUCACCCAUGUGGGAAUAUCUGGUUUUCACAG
apparent Kd [3]: 3.85 nM
apparent Kd [4]: 4.65 nM

CAUUAAUUAAUUAGUUUAUACAUACAGGAUAUGUUACAUGAGGAUCACCCAUGUUUACAUGGGAUACAGAAGGGUAAAUAAAGA
apparent Kd [3]: 477 nM
apparent Kd [4]: 310 nM

UUGUUAAAUGAAGGAUAUACUUAACAUGAGGAUCACCCAUGUGGUGUUGUGAGUGAGUGAGUUUAGUAGAAGGUCAAUUCUUUU
apparent Kd [3]: 229 nM
apparent Kd [4]: 232 nM

AAGAAAGAAACAUAGGAUAUCAAGGAUAUAACAUGAGGAUCACCCAUGUAAAUACGAAAGUAUAAUGAGAAGGAUGGAUGAUCUUC
apparent Kd [1]: 86.1 nM
apparent Kd [2]: 122 nM

AAUCUAAUCCUUAAACAUGAGGAUCACCCAUGUAUUGGCAAGUAGGAUAUCGAUAAAUAUUUCAACGAGAAGGACUAUACAAAA
apparent Kd [3]: 21.7 nM
apparent Kd [4]: 31.7 nM

GGUCGCAAGUAAGGAUAUGCCUAGGAAACCUAGGCAGAAGGUACAUGAGGAUCACCCAUGUUAACGCAAAGCGAAUAAGCGACC
apparent Kd [3]: 15.8 nM
apparent Kd [4]: 21.5 nM

UGUCGGAGCAGAGGAUAUUACAUGAGGAUCACCCAUGUGGAAGAACCAAGCUGGAAACAGCAAUGUAAGAAGGCUGCUCCGACA
apparent Kd [3]: 1010 nM
apparent Kd [4]: 467 nM

GUCAGCUCGUGAGGAUAUACAACACUGCUUCGGGAGUGUAUUAAGAUCACAUGAGGAUCACCCAUGUAGAAGGCACGAGCUGAU
apparent Kd [3]: 15 nM
apparent Kd [4]: 254 nM

UUGCGACAUGAGGAUCACCCAUGUCAGGAUAUAUUGUAGAAACUGGUUGCGACCAGGCGUAGAAGGGACAUGGC
apparent Kd [3]: 28.6 nM
apparent Kd [4]: 37.7 nM

ACAUGCAUAGCGAUAUGAUCGAGAGAUCAUGUCGCUAAAGUUAGAAGGACAUGAGGAUCACCCAUGUAGGAUAUGGGAGCAUGA
apparent Kd [1]: 43.1 nM
apparent Kd [2]: 9.96 nM

AAUGCCAAUGAAGGAUAUACAAACAUGAGGAUCACCCAUGUGUCUUUCGUGUAACUGGAAUUCGGGUAGAAGGUCAUUGACAUA
apparent Kd [3]: 34.5 nM
apparent Kd [4]: 26.9 nM

CUGUGACGGUGCGCAAGUGGACGGAGAAGGGACACAUGAGGAUCACCCAUGUGGGCCUGCUAUUGUCAGGAUAUCCGUUCGUAC
apparent Kd [3]: 6.26 nM
apparent Kd [4]: 6.62 nM

GGUCGACAUGAGGAUCACCCAUGUCAGGAUAUCGUCACUGGAGCUGCGGCUCCAGUGACGAGAAGGGAUAUGAU
apparent Kd [3]: 41.3 nM
apparent Kd [4]: 37.4 nM

UAUAUAUAGUAAGGAUAUGUAUUAAUUCUAUAAACAGAAGGUACUGACAUGAGGAUCACCCAUGUUUUAGUGUGGGCAUGUAGA
apparent Kd [3]: 49.3 nM
apparent Kd [4]: 56 nM

AUUAAUUAAUUAAUACAUGAGGAUCACCCAUGUAAUAAGAUCUAGGAUAUCAGCUCGAUUAGAGCUGAGAAGGAGAUCACAUGU
apparent Kd [1]: 46.8 nM
apparent Kd [2]: 39.5 nM

UACAUUACUUAGAAGGGAUAUAUAUAAUUUUAAUCAGGAUAUAGAUACAGUACAACAUGAGGACAUGAGGAUCACCCAUGUAUU
apparent Kd [1]: 31.4 nM
apparent Kd [2]: 23.2 nM

CCCGAGUUAGGAUAUCGGACUGGCCCGCACAGGCUAGCAAUUGAGAAGGAACAUGAGGAUCACCCAUGUGAGUA
apparent Kd [3]: 24.2 nM
apparent Kd [4]: 61.6 nM

GUCAGCUCGUGAGGAUAUAAAACACUGCUUCGGCAGUGUAUUAAGAUCACAUGAGGAUCACCCAUGUAGAAGGCACGAGCUGAU
apparent Kd [3]: 5.05 nM
apparent Kd [4]: 6.38 nM

AAAUUUAACGAAGGAUAUGCUGACAUGAGGAUCACCCAUGUGUGCCUUGUGUUACUGAUUAGGUUGCAGAAGGUCGUAUACAUA
apparent Kd [3]: 230 nM
apparent Kd [4]: 948 nM

GCAAUCGCAUGAGGAUAUGCUCGAGUUUAGAGAGCAGAAGGCAUGUCAUAAGACAUGAGGAUCACCCAUGUAGUUAAAAUGGCA
apparent Kd [1]: 39.9 nM
apparent Kd [2]: 9.42 nM

AUAUGAUAGAUAGGAUAUACUGAGGUUGAAUGGGUAGAAGGAUCGAUAGGGAAGACUACAUGAGGAUCACCCAUGUUGUGGAUU
apparent Kd [1]: 88.4 nM
apparent Kd [2]: 52.6 nM

UGUCAAGCAGGAUAUGCACGUAAUAACAUGAGGAUCACCCAUGUGACCGAUUUAUAUUCUGCAGAAGGGCUUGGUU
apparent Kd [3]: 37.8 nM
apparent Kd [4]: 140 nM

GACCCAAAUGAGAAGGUGUGUAUAAAUUAUGUACAAGGAUAUCGGUCGAGCGUGUUGACAUGAGGAUCACCCAUGUUGUGGGUU
apparent Kd [1]: 139 nM
apparent Kd [2]: 56.2 nM

UAUUAGUAAGGAUAUGAGACGUAGGACGCAAGUCCUACGUCUCAGAAGGUACAUGAGGAUCACCCAUGUUUAUU
apparent Kd [3]: 18.1 nM
apparent Kd [4]: 24.4 nM

GUCGGAAACGACAAAAGUAUGGAUCCAGAAGGCAUGAUACAUGAGGAUCACCCAUGUCUAAGACAUGAGGAUAUGGAUCCAUAC
apparent Kd [1]: 13.7 nM
apparent Kd [2]: 4.77 nM
